# Measurements from ChEMBL document CHEMBL1145212, “Fluorinated diaryl sulfides as serotonin transporter ligands: synthesis, structure-activity relationship study, and in vivo evaluation of fluorine-18-labeled compounds as PET imaging agents” (J Med Chem, 2005).
# Tests used:
# Format in all cases: cell-based
# [1] = biological target: Sodium-dependent dopamine transporter (Homo sapiens, UniProt Q01959); test: In vitro displacement of [3H]GBR-12935 from human dopamine transporter expressed in HEK293 cells
# Sodium-dependent dopamine transporter, sequence (Q01959 whole entry): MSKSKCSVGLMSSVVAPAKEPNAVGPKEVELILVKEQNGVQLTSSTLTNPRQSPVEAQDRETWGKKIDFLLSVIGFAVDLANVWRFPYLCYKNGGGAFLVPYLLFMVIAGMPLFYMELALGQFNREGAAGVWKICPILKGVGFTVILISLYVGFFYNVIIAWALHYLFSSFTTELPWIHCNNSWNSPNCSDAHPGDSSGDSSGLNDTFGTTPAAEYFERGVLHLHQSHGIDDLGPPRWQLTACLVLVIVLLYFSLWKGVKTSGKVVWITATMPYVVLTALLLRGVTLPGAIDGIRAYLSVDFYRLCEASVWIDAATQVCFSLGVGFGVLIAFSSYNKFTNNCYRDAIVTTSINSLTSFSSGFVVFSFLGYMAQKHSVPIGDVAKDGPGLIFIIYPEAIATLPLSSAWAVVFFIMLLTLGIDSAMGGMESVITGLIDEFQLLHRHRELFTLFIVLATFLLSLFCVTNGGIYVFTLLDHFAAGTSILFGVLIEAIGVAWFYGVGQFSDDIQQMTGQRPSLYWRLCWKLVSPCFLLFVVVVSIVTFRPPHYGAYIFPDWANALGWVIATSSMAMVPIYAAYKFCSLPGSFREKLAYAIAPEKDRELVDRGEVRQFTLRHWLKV
# In short: (§1)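 Competitive binding using cloned human transporters expressed in HEK-293 cells. NET was labelled with [³H]nisoxetine and DAT with [³H]GBR12935, following a previously published procedure.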
# [2] = biological target: Sodium-dependent serotonin transporter (Homo sapiens, UniProt P31645); test: In vitro displacement of [3H]paroxetine from human serotonin transporter expressed in HEK293 cells
# Sodium-dependent serotonin transporter, sequence (P31645 whole entry): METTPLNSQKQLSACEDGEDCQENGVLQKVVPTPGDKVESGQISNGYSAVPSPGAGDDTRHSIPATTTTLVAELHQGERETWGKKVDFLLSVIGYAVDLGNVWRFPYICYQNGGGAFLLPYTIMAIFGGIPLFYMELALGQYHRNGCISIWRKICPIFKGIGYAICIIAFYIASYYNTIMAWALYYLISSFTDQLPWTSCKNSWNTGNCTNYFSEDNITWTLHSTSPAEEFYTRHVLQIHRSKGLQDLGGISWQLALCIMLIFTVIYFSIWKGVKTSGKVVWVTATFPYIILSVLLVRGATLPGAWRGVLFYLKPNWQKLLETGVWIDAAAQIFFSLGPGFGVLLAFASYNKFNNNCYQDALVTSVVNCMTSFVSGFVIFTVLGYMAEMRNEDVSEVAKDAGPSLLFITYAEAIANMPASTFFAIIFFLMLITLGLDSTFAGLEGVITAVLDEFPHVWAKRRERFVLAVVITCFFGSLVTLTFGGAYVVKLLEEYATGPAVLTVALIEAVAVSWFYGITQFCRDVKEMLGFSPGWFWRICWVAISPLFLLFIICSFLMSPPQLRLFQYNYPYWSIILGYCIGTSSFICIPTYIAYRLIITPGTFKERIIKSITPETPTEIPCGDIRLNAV
# [3] = biological target: Sodium-dependent noradrenaline transporter (Homo sapiens, UniProt P23975); test: In vitro displacement of [3H]nisoxetine from human norepinephrine transporter expressed in HEK293 cells; in short: as §1
# Sodium-dependent noradrenaline transporter, sequence (P23975 whole entry): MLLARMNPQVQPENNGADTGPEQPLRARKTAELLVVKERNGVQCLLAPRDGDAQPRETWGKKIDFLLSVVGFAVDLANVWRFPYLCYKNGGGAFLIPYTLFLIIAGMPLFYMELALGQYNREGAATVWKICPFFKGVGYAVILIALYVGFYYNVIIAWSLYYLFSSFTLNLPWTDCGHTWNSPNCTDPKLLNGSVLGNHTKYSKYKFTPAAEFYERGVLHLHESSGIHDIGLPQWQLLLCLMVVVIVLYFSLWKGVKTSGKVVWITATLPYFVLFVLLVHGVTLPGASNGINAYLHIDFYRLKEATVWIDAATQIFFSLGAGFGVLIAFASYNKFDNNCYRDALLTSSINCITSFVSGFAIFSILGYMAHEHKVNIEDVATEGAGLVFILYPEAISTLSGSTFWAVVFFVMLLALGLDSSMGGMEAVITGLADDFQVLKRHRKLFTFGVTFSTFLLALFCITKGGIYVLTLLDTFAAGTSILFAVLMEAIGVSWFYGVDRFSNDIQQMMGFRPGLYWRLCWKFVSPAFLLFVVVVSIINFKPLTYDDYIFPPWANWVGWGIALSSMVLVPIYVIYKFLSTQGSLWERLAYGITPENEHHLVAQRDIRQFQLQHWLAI
smiles,measurement,setting,value
Cc1cc(N)c(Sc2ccccc2CN(C)C)cc1F,Ki,[1],> 10 µM
same,Ki,[2],0.179 µM
same,Ki,[3],7.04 µM
